Data as given in ChEMBL document CHEMBL1124366, “Synthesis and biological properties of N63-carboxamides of teicoplanin antibiotics. Structure-activity relationships” (J Med Chem, 1989).
≈ marks a conversion by molar mass, not a printed value.

Experiments:
[1] = test system: Bacteria; assay: Minimum inhibitory concentration of compound against Gram negative bacteria; assay type: functional
[2] = test system: Streptococcus pyogenes; assay: Subcutaneously administration into mice infected with Streptococcus pyogenes C 203; assay type: functional; settings: sc
Outline: (§1)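 Mice (five per treatment group, five groups) infected intraperitoneally with about 10⁵ cells of Strep. pyogenes C 203, about 100× the LD50. ED50 (mg/kg) was calculated from the percentage of mice surviving at each dose on day 7.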

[3] = test system: Staphylococcus epidermidis; assay: In vitro minimum inhibitory concentration against Staphylococcus epidermis ATCC 12228; assay type: functional
[4] = test system: Staphylococcus aureus; assay: In vitro minimum inhibitory concentration against Staphylococcus aureus Tour; assay type: functional
[5] = test system: Streptococcus pneumoniae; assay: In vitro minimum inhibitory concentration against Streptococcus pneumoniae UC41; assay type: functional
[6] = test system: Streptococcus pyogenes; assay: In vitro minimum inhibitory concentration against Streptococcus pyogenes C 203; assay type: functional
[7] = test system: Enterococcus faecalis; assay: In vitro minimum inhibitory concentration against Streptococcus faecalis ATCC 7080; assay type: functional
[8] = test system: Streptococcus pyogenes; assay: In vivo effective dose given perorally to mice infected with Streptococcus pyogenes C 203; assay type: functional; settings: po; outline: as §1
[9] = test system: Staphylococcus sp.; assay: Minimum inhibitory concentration of compound against 16 different strains of staphylococcus species; assay type: functional
Outline: (§2)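 Agar dilution on Iso-Sensitest agar against clinical coagulase-negative staphylococcal isolates, including methicillin-resistant strains. Final inoculum about 10⁴ cfu/mL.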

[10] = test system: Staphylococcus epidermidis; assay: Minimum inhibitory concentration of compound against 12 strains of Staphylococcus epidermidis; assay type: functional; outline: as §2
[11] = test system: Staphylococcus epidermidis; assay: 50 percent Minimum inhibitory concentration of compound against 12 strains of Staphylococcus epidermidis; assay type: functional; outline: as §2
[12] = test system: Staphylococcus epidermidis; assay: 90 percent Minimum inhibitory concentration of compound against 12 strains of Staphylococcus epidermidis; assay type: functional; outline: as §2
[13] = test system: Staphylococcus sp.; assay: 50 percent Minimum inhibitory concentration of compound against 16 different strains of staphylococcus species; assay type: functional; outline: as §2
[14] = test system: Staphylococcus sp.; assay: 90 percent Minimum inhibitory concentration of compound against 16 different strains of staphylococcus species; assay type: functional; outline: as §2
[15] = test system: Staphylococcus haemolyticus; assay: In vitro minimum inhibitory concentration against Staphylococcus hemolyticus 602 cell line; assay type: functional; settings: strain 602
[16] = test system: Staphylococcus haemolyticus; assay: Minimum inhibitory concentration of compound against 8 strains of Staphylococcus hemolyticus; assay type: functional; outline: as §2
[17] = test system: Staphylococcus haemolyticus; assay: 50 percent Minimum inhibitory concentration of compound against 8 strains of Staphylococcus hemolyticus; assay type: functional; outline: as §2
[18] = test system: Staphylococcus haemolyticus; assay: 90 percent Minimum inhibitory concentration of compound against 8 strains of Staphylococcus hemolyticus; assay type: functional; outline: as §2
[19] = test system: Ac2-L-Lys-D-Ala-D-Ala peptide; assay: Association constant with Ac2-L-Lys-D-Ala-D-Ala
Outline: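 UV difference spectroscopy at 24 ± 2 °C in 4-cm unthermostated cells. Antibiotic was at 30 μM in 10% MeOH in sodium phosphate buffer, pH 9, and titrated with Ac2-L-Lys-D-Ala-D-Ala. ΔA was monitored at 294 nm. Ka was taken from the slope of a Scatchard plot.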

[20] = test system: Staphylococcus aureus; assay: In vitro minimum inhibitory concentration of compound against Staphylococcus aureus Tour; assay type: organism-based

SMILES	MIC [1] [µg/mL]	ED50 [2] [mg/kg]	MIC [3] [µg/mL]	MIC [4] [µg/mL]	MIC [5] [µg/mL]	MIC [6] [µg/mL]	MIC [7] [µg/mL]	ED50 [8] [mg/kg]	MIC [9] [µg/mL]	MIC [10] [µg/mL]	MIC50 [11] [µg/mL]	MIC90 [12] [µg/mL]	MIC50 [13] [µg/mL]	MIC90 [14] [µg/mL]	MIC [15] [µg/mL]	MIC [16] [µg/mL]	MIC50 [17] [µg/mL]	MIC90 [18] [µg/mL]	Ka [19] [M⁻¹]	MIC [20] [µg/mL]
CC(=O)N[C@@H]1[C@H](O[C@@H]2c3ccc(c(Cl)c3)Oc3cc4cc(c3O)Oc3ccc(cc3Cl)C[C@H]3NC(=O)[C@H](N)c5ccc(O)c(c5)Oc5cc(O)cc(c5)[C@H](NC3=O)C(=O)N[C@H]4C(=O)N[C@H]3C(=O)N[C@@H]2C(=O)N[C@H](C(=O)O)c2cc(O)cc(O[C@H]4O[C@H](CO)[C@@H](O)[C@@H](O)[C@@H]4O)c2-c2cc3ccc2O)O[C@@H](CO)[C@@H](O)[C@@H]1O	> 128	2.64	0.25 (≈ 0.16 µM)	0.25 (≈ 0.16 µM)	0.5 (≈ 0.32 µM)	0.12 (≈ 0.0767 µM)	0.5 (≈ 0.32 µM)	–	–	–	–	–	–	–	–	–	–	–	–	–
CC(=O)N[C@@H]1[C@H](O[C@@H]2c3ccc(c(Cl)c3)Oc3cc4cc(c3O[C@@H]3O[C@@H](CO)[C@@H](O)[C@H](O)[C@@H]3NC(=O)CCCCCCC(C)C)Oc3ccc(cc3Cl)C[C@H]3NC(=O)[C@H](N)c5ccc(O)c(c5)Oc5cc(O)cc(c5)[C@H](NC3=O)C(=O)N[C@H]4C(=O)N[C@H]3C(=O)N[C@@H]2C(=O)N[C@H](C(=O)NCCCN(C)C)c2cc(O)cc(O[C@H]4O[C@H](CO)[C@@H](O)[C@@H](O)[C@@H]4O)c2-c2cc3ccc2O)O[C@@H](CO)[C@@H](O)[C@@H]1O	–	0.05	0.06 (≈ 0.0306 µM)	0.12 (≈ 0.0611 µM)	0.06 (≈ 0.0306 µM)	0.06 (≈ 0.0306 µM)	0.12 (≈ 0.0611 µM)	70.7	0.25 (≈ 0.127 µM)	0.125 (≈ 0.0637 µM)	0.25 (≈ 0.127 µM)	1 (≈ 0.509 µM)	0.5 (≈ 0.255 µM)	1 (≈ 0.509 µM)	0.12 (≈ 0.0611 µM)	1 (≈ 0.509 µM)	1 (≈ 0.509 µM)	2 (≈ 1.02 µM)	–	–
CC(=O)N[C@@H]1[C@H](O[C@@H]2c3ccc(c(Cl)c3)Oc3cc4cc(c3O)Oc3ccc(cc3Cl)C[C@H]3NC(=O)[C@H](N)c5ccc(O)c(c5)Oc5cc(O)cc(c5)[C@H](NC3=O)C(=O)N[C@H]4C(=O)N[C@H]3C(=O)N[C@@H]2C(=O)N[C@H](C(=O)N2CCSCC2)c2cc(O)cc(O[C@H]4O[C@H](CO)[C@@H](O)[C@@H](O)[C@@H]4O)c2-c2cc3ccc2O)O[C@@H](CO)[C@@H](O)[C@@H]1O	> 128	1.6	0.12 (≈ 0.0728 µM)	0.5 (≈ 0.303 µM)	0.5 (≈ 0.303 µM)	0.5 (≈ 0.303 µM)	2 (≈ 1.21 µM)	–	–	–	–	–	–	–	–	–	–	–	120000	–
CC(=O)N[C@@H]1[C@H](O[C@@H]2c3ccc(c(Cl)c3)Oc3cc4cc(c3O)Oc3ccc(cc3Cl)C[C@H]3NC(=O)[C@H](N)c5ccc(O)c(c5)Oc5cc(O)cc(c5)[C@H](NC3=O)C(=O)N[C@H]4C(=O)N[C@H]3C(=O)N[C@@H]2C(=O)N[C@H](C(=O)N2CCN(C)CC2)c2cc(O)cc(O[C@H]4O[C@H](CO)[C@@H](O)[C@@H](O)[C@@H]4O)c2-c2cc3ccc2O)O[C@@H](CO)[C@@H](O)[C@@H]1O	> 128	0.95	0.12 (≈ 0.0729 µM)	0.25 (≈ 0.152 µM)	1 (≈ 0.607 µM)	0.5 (≈ 0.304 µM)	2 (≈ 1.21 µM)	–	–	–	–	–	–	–	–	–	–	–	100000	–
CC(=O)N[C@@H]1[C@H](O[C@@H]2c3ccc(c(Cl)c3)Oc3cc4cc(c3O[C@@H]3O[C@@H](CO)[C@@H](O)[C@H](O)[C@@H]3NC(=O)CCCCCCC(C)C)Oc3ccc(cc3Cl)C[C@H]3NC(=O)[C@H](N)c5ccc(O)c(c5)Oc5cc(O)cc(c5)[C@H](NC3=O)C(=O)N[C@H]4C(=O)N[C@H]3C(=O)N[C@@H]2C(=O)N[C@H](C(=O)NC2CCN(Cc4ccccc4)CC2)c2cc(O)cc(O[C@H]4O[C@H](CO)[C@@H](O)[C@@H](O)[C@@H]4O)c2-c2cc3ccc2O)O[C@@H](CO)[C@@H](O)[C@@H]1O	–	0.08	0.12 (≈ 0.0585 µM)	–	0.06 (≈ 0.0292 µM)	0.06 (≈ 0.0292 µM)	0.12 (≈ 0.0585 µM)	> 300	–	–	–	–	–	–	4 (≈ 1.95 µM)	–	–	–	–	0.12 (≈ 0.0585 µM)
